Active and inactive are the calls of the source. No cut-off for these calls is given here.

In series [1] the target is T1, Amine oxidase [flavin-containing] B (Rattus norvegicus, UniProt P19643).
T1 sequence (P19643 whole entry): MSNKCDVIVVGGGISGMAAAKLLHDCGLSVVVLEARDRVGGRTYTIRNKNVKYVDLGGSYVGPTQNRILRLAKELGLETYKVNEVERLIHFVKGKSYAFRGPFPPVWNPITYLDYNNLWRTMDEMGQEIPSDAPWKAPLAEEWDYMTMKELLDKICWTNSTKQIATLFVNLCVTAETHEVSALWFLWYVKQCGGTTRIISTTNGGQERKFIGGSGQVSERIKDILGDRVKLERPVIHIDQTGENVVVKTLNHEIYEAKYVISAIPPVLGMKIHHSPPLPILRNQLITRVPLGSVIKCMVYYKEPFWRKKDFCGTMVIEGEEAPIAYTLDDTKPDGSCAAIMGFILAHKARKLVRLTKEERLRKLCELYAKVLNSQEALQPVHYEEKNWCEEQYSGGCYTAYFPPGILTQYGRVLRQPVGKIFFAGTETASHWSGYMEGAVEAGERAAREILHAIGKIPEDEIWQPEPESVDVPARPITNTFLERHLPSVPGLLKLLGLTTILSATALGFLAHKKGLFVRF
As to the kind of experiment: Inhibition of Wistar rat brain MAOB using kynuramine as substrate preincubated for 15 mins followed by substrate addition and measured after 15 mins by fluorescence assay. The procedure, abridged:
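Enzyme: unpurified mitochondrial homogenate from brains (cerebellum removed) of adult male Wistar rats (180−220 g), adjusted to 2500 μg/mL protein in PBS pH 7.4. Samples dissolved in 10% DMSO, tested over 0.1−100 μg/mL. Kynuramine 1 mM substrate; pargyline 10 μM as MAO-B-selective reference. Both incubations at 37 °C; stopped with 2 M NaOH. 4-Hydroxyquinoline read at ex 315/em 380 nm. Triplicate; IC50 as mean ± standard error.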

For series [2], the target named is T2, Amine oxidase [flavin-containing] A (Rattus norvegicus, UniProt P21396).
T2 sequence (P21396 whole entry): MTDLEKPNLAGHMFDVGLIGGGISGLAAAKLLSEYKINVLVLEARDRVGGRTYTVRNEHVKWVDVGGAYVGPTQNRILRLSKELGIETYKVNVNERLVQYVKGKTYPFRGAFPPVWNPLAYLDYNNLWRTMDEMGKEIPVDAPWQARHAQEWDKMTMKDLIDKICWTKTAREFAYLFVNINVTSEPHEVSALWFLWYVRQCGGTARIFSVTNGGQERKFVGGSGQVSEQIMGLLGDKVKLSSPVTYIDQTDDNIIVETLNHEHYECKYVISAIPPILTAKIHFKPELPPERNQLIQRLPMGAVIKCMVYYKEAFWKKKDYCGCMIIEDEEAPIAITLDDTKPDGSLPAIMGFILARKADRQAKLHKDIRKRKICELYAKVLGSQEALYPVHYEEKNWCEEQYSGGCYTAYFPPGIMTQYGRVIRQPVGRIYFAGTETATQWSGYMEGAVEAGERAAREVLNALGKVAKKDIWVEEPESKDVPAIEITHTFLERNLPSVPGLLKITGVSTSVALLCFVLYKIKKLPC
As to the kind of experiment: Inhibition of Wistar rat brain MAOA using kynuramine as substrate preincubated for 15 mins followed by substrate addition and measured after 15 mins by fluorescence assay. The procedure, abridged:
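Unpurified mitochondrial homogenate from brains of male Wistar rats (180–220 g), adjusted to 2500 μg/mL protein in PBS pH 7.4. Sample from 10% DMSO stock, tested over 0.1–100 μg/mL. Enzyme and sample preincubated 15 min at 37 °C, kynuramine (1 mM) added, incubated 15 min at 37 °C, stopped with 2 M NaOH. Triplicate.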

The species entered for another series is Rattus norvegicus. As to the kind of experiment: Selectivity index, ratio of IC50 for Wistar rat brain MAOB to Wistar rat brain MAOA.
The subject of series [3] is RAW264.7. As to the kind of experiment: Cytotoxicity against LPS-induced mouse RAW264.7 cells assessed as cell killing at 123 to 164 uM measured after 24 hrs by resazurin dye based fluorescence assay. The following applies: raw264.7, 24 h. The procedure, abridged: (§1)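 After the 24 h LPS (1 μg/mL) plus compound exposure and nitrite sampling, RAW264.7 wells given fresh DMEM-F12 with 10% heat-inactivated FBS plus resazurin (2 mM stock). Incubated a further 10 h at 37 °C, 5% CO2. Viability read as resorufin fluorescence. Vehicle Tween 80. Three independent experiments, mean ± SD.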

Series [4] can be described thus: Cytotoxicity against LPS-induced mouse RAW264.7 cells assessed as cell viability at 82 uM measured after 24 hrs by resazurin dye based fluorescence assay. Particulars: LPS-induced RAW264.7 cells, read-out: Activity. An outline of the steps:
as §1

Series [5] has as its system RAW264.7. As to the kind of experiment: Cytotoxicity against LPS-induced mouse RAW264.7 cells assessed as effect on cell viability at 41 uM measured after 24 hrs by resazurin dye based fluorescence assay. Particulars: raw264.7, 24 h. An outline of the steps:
as §1

Series [6] deals with RAW264.7. As to the kind of experiment: Antiinflammatory activity in mouse RAW264.7 cells assessed as inhibition of LPS-induced nitric oxide production at 41 uM after 24 hrs by Griess assay. It counts as functional, cell-based. The procedure, abridged:
(§2)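 Murine RAW264.7 macrophages in DMEM-F12 with 10% heat-inactivated FBS, no antibiotics, 37 °C, 5% CO2. Cells (2 × 10^5 cells/mL) preincubated 1 h, then compound added in Tween 80 vehicle, then stimulated with LPS 1 μg/mL for 24 h. Nitrite in medium measured by Griess reagent, absorbance 540 nm, quantified against NaNO2 standard curve. Triplicate, mean ± SEM.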

For another series, the system named is MCF7. As to the kind of experiment: Cytotoxicity against human MCF7 cells measured after 72 hrs by sulforhodamine B assay. It counts as functional, cell-based. Particulars: MCF7, 72 h. An outline of the steps:
(§3)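 Sulforhodamine B assay on human cancer lines in RPMI-1640 with 10% FBS, 104 cells/mL, 37 °C, 5% CO2. Treated in triplicate at about 70% confluence with 0.16–20 μg/mL sample in DMSO for 72 h. IC50 taken as concentration giving 50% of control growth, from a log10 concentration versus % viable cells plot.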

For another series, the system named is SiHa. As to the kind of experiment: Cytotoxicity against human SiHa cells measured after 72 hrs by sulforhodamine B assay. The format is functional, cell-based. The procedure, abridged: as §3
Series [7] is described as follows: Cytotoxicity against human HF6 cells measured after 72 hrs by sulforhodamine B assay. The format is functional, cell-based. The procedure, abridged:
as §3

The subject of a further series is PC-3. As to the kind of experiment: Cytotoxicity against human PC3 cells measured after 72 hrs by sulforhodamine B assay. The format is functional, cell-based. The following applies: PC-3, 72 h. An outline of the steps: as §3
The nature of series [8]: Cytotoxicity against human HSF30 cells measured after 72 hrs by sulforhodamine B assay. It counts as cell-based. An outline of the steps:
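HFS-30 normal human skin fibroblasts grown in DMEM with 10% FBS at 37 °C, 5% CO2. Treated in triplicate at about 70% confluence with 0.16–20 μg/mL sample in DMSO for 72 h. Sulforhodamine B read-out. IC50 is concentration giving 50% of control growth.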

Series [9] is described as follows: Selectivity index, ratio of IC50 for human HSF30 cells to IC50 for human MCF7 cells. The format is toxicity. Particulars: HSF30 cells and MCF7 cells, read-out: Ratio IC50. The procedure, abridged: (§4)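 SI calculated as IC50 in HFS-30 fibroblasts divided by IC50 in each cancer line, all from the 72 h sulforhodamine B assay.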
The nature of series [10]: Selectivity index, ratio of IC50 for human HSF30 cells to IC50 for human SiHa cells. The format is toxicity. Particulars: HSF30 cells and SiHa cells, read-out: Ratio IC50. The procedure, abridged: as §4
The nature of series [11]: Selectivity index, ratio of IC50 for human HSF30 cells to IC50 for human HF6 cells. An outline of the steps:
as §4

Series [12] is described as follows: Selectivity index, ratio of IC50 for human HSF30 cells to IC50 for human PC3 cells. Particulars: HSF30 cells and PC3 cells, read-out: Ratio IC50. The format is toxicity. The procedure, abridged: as §4
Series [13] deals with RAW264.7. As to the kind of experiment: Cytotoxicity against LPS-induced mouse RAW264.7 cells assessed as cell killing at 92 to 185 uM measured after 24 hrs by resazurin dye based fluorescence assay. Particulars: raw264.7, 24 h. The procedure, abridged: as §1
The test system of series [14] is RAW264.7. As to the kind of experiment: Cytotoxicity against LPS-induced mouse RAW264.7 cells assessed as effect on cell viability at 46 uM measured after 24 hrs by resazurin dye based fluorescence assay. The following applies: raw264.7, 24 h. An outline of the steps:
as §1

The test system of series [15] is RAW264.7. As to the kind of experiment: Antiinflammatory activity in mouse RAW264.7 cells assessed as inhibition of LPS-induced nitric oxide production at 46 uM after 24 hrs by Griess assay. The format is functional, cell-based. An outline of the steps: as §2

The molecule `C#CCN(C)Cc1ccccc1` [PARGYLINE] displayed an IC50 in [1] of 220 nM.
With `CCCC(=O)c1c(O)c(CC2=C(O)[C@](C)(C/C=C(\C)CCC=C(C)C)C(O)=C(C(C)=O)C2=O)c(O)c(CC=C(C)C)c1OC`, the IC50 was 1300 nM in series [2]; 4400 nM in [1]; more than 10000 nM in the series on MCF7; 5600 nM in the series with SiHa; 6400 nM in [7]; 2900 nM in the series on PC-3. This molecule also displayed an IC50 in series [8] of 80 nM. The Ratio IC50 in the series listed under Rattus norvegicus is 3.5; in [11], 0.013. In addition, the Activity is 100% with RAW264.7 [3] and “Non-Toxic” with RAW264.7 [5]. In series [4], the viability at 24 h, 82 µM worked out at 50%. Besides, in the series on RAW264.7 [6], the inhibition entry was “Active”. Moreover, the selectivity ratio stood at 0.0025 in [9], 0.015 in [10] and 0.029 in series [12].
As to `COc1cc([C@@H]2c3cc4c(cc3[C@H](O)[C@H]3COC(=O)[C@H]23)OCO4)cc(OC)c1OC` [PODOFILOX], the IC50 was determined as 5 nM in the series on MCF7; 100 nM in the series with SiHa; 1000 nM in series [7]; 200 nM in the series with PC-3; 2 nM in [8]. The selectivity ratio was found to be 0.45 in [9], 0.02 in [10] and 0.11 in series [12]. Also, the “Ratio IC50” value in [11] stood at 0.002.
On to `CCCC(=O)c1c(OC)cc(O)c(CC2=C(O)[C@](C)(C/C=C(\C)CCC=C(C)C)C(O)=C(C(C)=O)C2=O)c1O`, for which the IC50 was 31000 nM in series [2]; 4700 nM in series [1]; more than 10000 nM in the series on MCF7; 6000 nM in the series on SiHa; more than 10000 nM in series [7]; 1700 nM in the series with PC-3. The IC50 in [8] worked out at 9 nM. For the same molecule, the Ratio IC50 is 0.1 in the series listed under Rattus norvegicus and 0.0005 in series [11]. Moreover, the Activity was 100% in the series on RAW264.7 [13] and “Non-Toxic” in the series on RAW264.7 [14]. The inhibition entry in the series with RAW264.7 [15] is “Active”. The figures for the selectivity ratio in series [9], in series [10] and in [12] were 0.0002, 0.002 and 0.005, respectively.
As for `CC(=O)O[C@H]1C(=O)[C@@]2(C)[C@H]([C@H](OC(=O)c3ccccc3)[C@]3(O)C[C@H](OC(=O)[C@H](O)[C@@H](NC(=O)c4ccccc4)c4ccccc4)C(C)=C1C3(C)C)[C@]1(OC(C)=O)CO[C@@H]1C[C@@H]2O` [PACLITAXEL], the IC50 in the series with MCF7 stood at 50 nM; in the series with SiHa, 1400 nM; in series [7], 1600 nM; in the series with PC-3 it was 150 nM; in [8], 2 nM. The “Ratio IC50” value in series [11] was 0.001.

Source of the values: ChEMBL document CHEMBL4480464, “Bioactive Dimeric Acylphloroglucinols from the Mexican Fern Elaphoglossum paleaceum” (J Nat Prod, 2019).
